Experimental data published in ChEMBL document CHEMBL1152621, “Synthesis and discovery of pyrazole-5-carbohydrazide N-glycosides as inducer of autophagy in A549 lung cancer cells” (Bioorg Med Chem, 2009).
pIC50: −log10 of the molar value. Activity calls are given as the source filed them. No cut-off for these calls is given here.

Key:
[1] = system: A549; test: Effect on cell morphology in human A549 cells assessed as induction of vacuolization at 40 uM after 48 hrs by phase contrast microscopy; type: functional, cell-based
How it was run: (§1)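 A549 in RPMI 1640 with 10% bovine calf serum, 80 U/ml gentamicin, 37 °C, 5% CO2; seeded at 6250/cm2. Treated with compound or left untreated for 24 or 48 h. Morphology (vacuoles, cell number) photographed at 400× under inverted phase contrast microscope.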

[2] = system: A549; test: Growth inhibition of human A549 cells after 48 hrs by sulforhodamine B assay; type: functional, cell-based; settings: A549, 48 h
How it was run: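 A549 (RPMI 1640, 10% bovine calf serum, seeded 6250/cm2) exposed 24 h after seeding to compound at 10, 20 or 40 µM, 0.1% DMSO control, for 24 or 48 h. TCA fixation 1 h at 4 °C, 0.4% SRB in 1% acetic acid, dye dissolved in 10 mM Tris base pH 10.5, OD 510 nm; mean ± SE, n = 3.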

[3] = system: A549; test: Induction of necrosis in human A549 cells at 40 uM after 48 hrs assessed as increase in LDH release; type: cell-based; settings: a549, 48 h
How it was run: (§2)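 A549 treated 48 h at 20 or 40 µM, 0.1% DMSO control; culture medium collected and LDH release measured with a commercial lactate dehydrogenase kit; mean ± SE, n = 3.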

[4] = system: A549; test: Induction of autophagy in human A549 cells assessed as increase in LC3-II protein level at 40 uM after 24 hrs by Western blot; type: functional, cell-based
How it was run: (§3)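 A549 treated 24 or 48 h at 20 or 40 µM. Lysis in 0.5% SDS/Tris pH 7.5 buffer with protease inhibitors; Bradford protein; 15% SDS-PAGE, PVDF, milk block; anti-LC3b, anti-p62, anti-β-actin overnight 4 °C, HRP secondaries, chemiluminescence on X-ray film. Levels normalized to β-actin, expressed as percent of control.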

[5] = system: A549; test: Induction of autophagy in human A549 cells assessed as increase in LC3-II protein level at 40 uM after 48 hrs by Western blot; type: functional, cell-based; how it was run: as §3
[6] = system: A549; test: Effect on cell morphology in human A549 cells assessed as induction of vacuolization at 40 uM after 24 hrs by phase contrast microscopy; type: functional, cell-based; how it was run: as §1
[7] = system: A549; test: Induction of autophagy in human A549 cells assessed as decrease in p62 protein level at 40 uM after 48 hrs by Western blot; type: functional, cell-based; how it was run: as §3
[8] = system: A549; test: Effect on cell morphology in human A549 cells assessed as decrease in cell number at 40 uM after 24 hrs by phase contrast microscopy; type: functional, cell-based; how it was run: as §1
[9] = system: A549; test: Induction of autophagy in human A549 cells assessed as decrease in p62 protein level at 40 uM after 24 hrs by Western blot; type: functional, cell-based; how it was run: as §3
[10] = system: A549; test: Effect on cell morphology in human A549 cells assessed as decrease in cell number at 40 uM after 48 hrs by phase contrast microscopy; type: functional, cell-based; how it was run: as §1
[11] = system: A549; test: Effect on cell morphology in human A549 cells assessed as induction of vacuolization at 20 uM after 24 hrs by phase contrast microscopy; type: functional, cell-based; how it was run: as §1
[12] = system: A549; test: Induction of autophagy in human A549 cells assessed as increase in LC3-II protein level at 20 uM after 48 hrs by Western blot; type: functional, cell-based; how it was run: as §3
[13] = system: A549; test: Induction of necrosis in human A549 cells at 20 uM after 48 hrs assessed as increase in LDH release; type: cell-based; settings: a549, 48 h; how it was run: as §2
[14] = system: A549; test: Induction of autophagy in human A549 cells assessed as increase in LC3-II protein level at 20 uM after 24 hrs by Western blot; type: functional, cell-based; how it was run: as §3
[15] = system: A549; test: Effect on cell morphology in human A549 cells assessed as decrease in cell number at 20 uM after 24 hrs by phase contrast microscopy; type: functional, cell-based; how it was run: as §1
[16] = system: A549; test: Induction of autophagy in human A549 cells assessed as decrease in p62 protein level at 20 uM after 24 hrs by Western blot; type: functional, cell-based; how it was run: as §3
[17] = system: A549; test: Induction of autophagy in human A549 cells assessed as decrease in p62 protein level at 20 uM after 48 hrs by Western blot; type: functional, cell-based; how it was run: as §3
[18] = system: A549; test: Effect on cell morphology in human A549 cells assessed as decrease in cell number at 20 uM after 48 hrs by phase contrast microscopy; type: functional, cell-based; how it was run: as §1

| SMILES | Activity [1] | pIC50 [2] | Activity [3] | Activity [4] | Activity [5] | Activity [6] | Activity [7] | Activity [8] | Activity [9] | Activity [10] | other results |
| --- | --- | --- | --- | --- | --- | --- | --- | --- | --- | --- | --- |
| COc1ccc(-c2cc(C(=O)NN[C@@H]3O[C@H](CO)[C@@H](O)[C@H](O)[C@H]3O)n(Cc3ccc(C(C)(C)C)cc3)n2)cc1 | Active | 4.41 | Non-toxic | – | – | – | – | – | – | – | – |
| CC(C)(C)c1ccc(Cn2nc(-c3ccccc3)cc2C(=O)NN[C@@H]2O[C@H](CO)[C@@H](O)[C@H](O)[C@H]2O)cc1 | – | 4.67 | Non-toxic | inactive | Active | Active | Active | Active | Active | Active | – |
| O=C(NN[C@@H]1O[C@H](CO)[C@@H](O)[C@H](O)[C@H]1O)c1cc(-c2ccc(Cl)cc2)nn1Cc1ccc(Cl)nc1 | Active | 4.46 | Non-toxic | – | – | – | – | – | – | – | – |
| CC(C)(C)c1ccc(Cn2nc(-c3ccc(Cl)cc3)cc2C(=O)NN[C@@H]2OC[C@@H](O)[C@H](O)[C@H]2O)cc1 | – | 4.86 | Toxic | – | – | – | – | – | – | – | Activity [11]: Active; Activity [12]: Active; Activity [13]: Non-toxic; Activity [14]: inactive; Activity [15]: Active; Activity [16]: Active; Activity [17]: Active; Activity [18]: Active |
| COc1ccc(-c2cc(C(=O)NN[C@@H]3OC[C@@H](O)[C@H](O)[C@H]3O)n(Cc3ccc(C(C)(C)C)cc3)n2)cc1 | Active | 4.60 | Non-toxic | – | – | – | – | – | – | – | – |
| CC(C)(C)c1ccc(Cn2nc(-c3ccccc3)cc2C(=O)NN[C@@H]2OC[C@@H](O)[C@H](O)[C@H]2O)cc1 | – | 4.82 | Non-toxic | inactive | Active | Active | Active | Active | Active | Active | – |
| O=C(NN[C@@H]1O[C@H](CO)[C@@H](O)[C@H](O)[C@H]1O)c1cc(-c2ccc(Cl)cc2)nn1Cc1ccccc1 | – | 4.50 | Non-toxic | – | – | – | – | – | – | – | – |
| CC(C)(C)c1ccc(Cn2nc(-c3ccc(Cl)cc3)cc2C(=O)NN[C@@H]2O[C@H](CO)[C@@H](O)[C@H](O)[C@H]2O)cc1 | – | 4.57 | Non-toxic | inactive | Active | Active | Active | Active | Active | Active | – |
